Measured values published in ChEMBL document CHEMBL1828575, “Design, synthesis and antiproliferative activities of biarylolefins based on polyhydroxylated and carbohydrate scaffolds” (Eur J Med Chem, 2011).
Active and inactive are the calls of the source. The rule behind the calls is not given here.

How the values were obtained:
Ovis aries [1] = species on record: Ovis aries; assay: Inhibition of sheep brain tubulin polymerization at 10 uM
Procedure, shortened: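 Microtubule protein from sheep brain, purified by two assembly/disassembly cycles (37 °C/0 °C), in 100 mM MES pH 6.6, 1 mM EGTA, 0.5 mM MgCl₂. Compounds in DMSO were tested at a single concentration, with incubation at 37 °C for 10 min and then 0 °C for 5 min before measuring assembly rate, following a modified Guénard protocol.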

Ovis aries [2] = species on record: Ovis aries; assay: Inhibition of sheep brain tubulin polymerization at 17 uM
PC-3 [3] = assay: Cytotoxicity against human PC3 cells at 10^-6 M after 72 hrs by MTS assay; assay type: functional; settings: PC-3, 72 h, read-out: GI
Procedure, shortened: (§1)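 Preliminary screen at 10^-5 and 10^-6 M. Cells were grown in RPMI with 10% fetal calf serum plus penicillin, streptomycin and fungizone under 5% CO₂, plated in 96-well plates, and dosed 24 h later from DMSO stocks (1% DMSO final, same in controls). After 72 h, MTS was added for 3 h at 37 °C and absorbance read at 490 nm. Inhibition was calculated as (1 − OD treated/OD control) × 100, in triplicate.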

SF-268 [4] = assay: Cytotoxicity against human SF268 cells at 10^-6 M after 72 hrs by MTS assay; assay type: functional; settings: SF-268, 72 h, read-out: GI; procedure, shortened: as §1
SK-OV-3 [5] = assay: Cytotoxicity against human SKOV3 cells at 10^-6 M after 72 hrs by MTS assay; assay type: functional; settings: SK-OV-3, 72 h, read-out: GI; procedure, shortened: as §1
OVCAR-8 [6] = assay: Cytotoxicity against human OVCAR8 cells at 10^-6 M after 72 hrs by MTS assay; assay type: functional; settings: OVCAR-8, 72 h, read-out: GI; procedure, shortened: as §1
MIA PaCa-2 [7] = assay: Cytotoxicity against human MIAPaCa2 cells at 10^-6 M after 72 hrs by MTS assay; assay type: functional; settings: MIA PaCa-2, 72 h, read-out: GI
HL-60 [8] = assay: Cytotoxicity against human HL60 cells at 10^-6 M after 72 hrs by MTS assay; assay type: functional; settings: HL-60, 72 h, read-out: GI
Procedure, shortened: (§2)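 Cells grown in RPMI with 10% fetal calf serum, penicillin, streptomycin and fungizone under 5% CO₂. Plated in 96-well plates and dosed 24 h later with compound in DMSO (1% final DMSO; controls got DMSO alone). After 72 h, MTS was added for 3 h at 37 °C and A490 read. Inhibition = (1 − OD treated/OD control) × 100, in triplicate.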

[9] = Cytotoxicity against human HL60R cells at 10^-6 M after 72 hrs by MTS assay; assay type: functional; settings: read-out: GI; procedure, shortened: as §2
K562 [10] = assay: Cytotoxicity against human K562 cells at 10^-6 M after 72 hrs by MTS assay; assay type: functional; settings: K562, 72 h, read-out: GI; procedure, shortened: as §2
HCT-116 [11] = assay: Cytotoxicity against human HCT116 cells at 10^-5 M after 72 hrs by MTS assay; assay type: functional; settings: HCT-116, 72 h, read-out: GI; procedure, shortened: as §2
HT-29 [12] = assay: Cytotoxicity against human HT-29 cells at 10^-5 M after 72 hrs by MTS assay; assay type: functional; settings: HT-29, 72 h, read-out: GI; procedure, shortened: as §2
HCT-15 [13] = assay: Cytotoxicity against human HCT15 cells at 10^-5 M after 72 hrs by MTS assay; assay type: functional; settings: HCT-15, 72 h, read-out: GI; procedure, shortened: as §2
MCF7 [14] = assay: Cytotoxicity against human MCF7 cells at 10^-5 M after 72 hrs by MTS assay; assay type: functional; settings: MCF7, 72 h, read-out: GI
[15] = Cytotoxicity against human MDA231 cells at 10^-5 M after 72 hrs by MTS assay; assay type: functional; settings: MDA-MB-231, 72 h, read-out: GI; procedure, shortened: as §1
A549 [16] = assay: Cytotoxicity against human A549 cells at 10^-5 M after 72 hrs by MTS assay; assay type: functional; settings: A549, 72 h, read-out: GI; procedure, shortened: as §2
PC-3 [17] = assay: Cytotoxicity against human PC3 cells at 10^-5 M after 72 hrs by MTS assay; assay type: functional; settings: PC-3, 72 h, read-out: GI; procedure, shortened: as §1
SF-268 [18] = assay: Cytotoxicity against human SF268 cells at 10^-5 M after 72 hrs by MTS assay; assay type: functional; settings: SF-268, 72 h, read-out: GI; procedure, shortened: as §1
SK-OV-3 [19] = assay: Cytotoxicity against human SKOV3 cells at 10^-5 M after 72 hrs by MTS assay; assay type: functional; settings: SK-OV-3, 72 h, read-out: GI; procedure, shortened: as §1
OVCAR-8 [20] = assay: Cytotoxicity against human OVCAR8 cells at 10^-5 M after 72 hrs by MTS assay; assay type: functional; settings: OVCAR-8, 72 h, read-out: GI; procedure, shortened: as §1
MIA PaCa-2 [21] = assay: Cytotoxicity against human MIAPaCa2 cells at 10^-5 M after 72 hrs by MTS assay; assay type: functional; settings: MIA PaCa-2, 72 h, read-out: GI
HL-60 [22] = assay: Cytotoxicity against human HL60 cells at 10^-5 M after 72 hrs by MTS assay; assay type: functional; settings: HL-60, 72 h, read-out: GI; procedure, shortened: as §2
[23] = Cytotoxicity against human HL60R cells at 10^-5 M after 72 hrs by MTS assay; assay type: functional, HL-60; settings: read-out: GI; procedure, shortened: as §2
K562 [24] = assay: Cytotoxicity against human K562 cells at 10^-5 M after 72 hrs by MTS assay; assay type: functional; settings: K562, 72 h, read-out: GI; procedure, shortened: as §2
HCT-116 [25] = assay: Cytotoxicity against human HCT116 cells at 10^-6 M after 72 hrs by MTS assay; assay type: functional; settings: HCT-116, 72 h, read-out: GI; procedure, shortened: as §2
HT-29 [26] = assay: Cytotoxicity against human HT-29 cells at 10^-6 M after 72 hrs by MTS assay; assay type: functional; settings: HT-29, 72 h, read-out: GI; procedure, shortened: as §2
HCT-15 [27] = assay: Cytotoxicity against human HCT15 cells at 10^-6 M after 72 hrs by MTS assay; assay type: functional; settings: HCT-15, 72 h, read-out: GI; procedure, shortened: as §2
MCF7 [28] = assay: Cytotoxicity against human MCF7 cells at 10^-6 M after 72 hrs by MTS assay; assay type: functional; settings: MCF7, 72 h, read-out: GI
[29] = Cytotoxicity against human MDA231 cells at 10^-6 M after 72 hrs by MTS assay; assay type: functional; settings: MDA-MB-231, 72 h, read-out: GI; procedure, shortened: as §1
A549 [30] = assay: Cytotoxicity against human A549 cells at 10^-6 M after 72 hrs by MTS assay; assay type: functional; settings: A549, 72 h, read-out: GI; procedure, shortened: as §2

Compound | tubulin polymerization inhibition call (active/not active) (Ovis aries [1]) | inhibition of growth at 1 µM (PC-3 [3]) | inhibition of growth at 1 µM (SF-268 [4]) | inhibition of growth at 1 µM (SK-OV-3 [5]) | inhibition of growth at 1 µM (OVCAR-8 [6]) | inhibition of growth at 1 µM (MIA PaCa-2 [7]) | inhibition of growth at 1 µM (HL-60 [8]) | inhibition of growth at 1 µM [9] | inhibition of growth at 1 µM (K562 [10]) | inhibition of growth at 10 µM (HCT-116 [11]) | inhibition of growth at 10 µM (HT-29 [12]) | inhibition of growth at 10 µM (HCT-15 [13]) | inhibition of growth at 10 µM (MCF7 [14]) | inhibition of growth at 10 µM [15] | inhibition of growth at 10 µM (A549 [16]) | inhibition of growth at 10 µM (PC-3 [17]) | inhibition of growth at 10 µM (SF-268 [18]) | inhibition of growth at 10 µM (SK-OV-3 [19]) | inhibition of growth at 10 µM (OVCAR-8 [20]) | inhibition of growth at 10 µM (MIA PaCa-2 [21]) | other results
COc1ccc(C(=C(CO)CO)c2cc(OC)c(OC)c(OC)c2)cc1O | inactive |  |  |  |  |  |  |  |  |  |  |  |  |  |  |  |  |  |  |  | inhibition (Ovis aries [2]): Active
COc1cc(C(=C(COC(C)=O)COC(C)=O)c2cc(OC)c(OC)c(OC)c2)cc(OC)c1OC | inactive | 7% | 26% | 8% | 0% | 0% | 15% | 11% | 12% | 17% | 4% | 48% | 44% | 69% | 22% | 44% | 53% | 23% | 24% | 10% | inhibition of growth at 10 µM (HL-60 [22]): 39%; inhibition of growth at 10 µM [23]: 36%; inhibition of growth at 10 µM (K562 [24]): 29%; inhibition of growth at 1 µM (HCT-116 [25]): 0%; inhibition of growth at 1 µM (HT-29 [26]): 0%; inhibition of growth at 1 µM (HCT-15 [27]): 19%; inhibition of growth at 1 µM (MCF7 [28]): 5%; inhibition of growth at 1 µM [29]: 0%; inhibition of growth at 1 µM (A549 [30]): 0%
COc1cc(C(=C(COC(C)=O)COC(C)=O)c2ccc3c(c2)OCO3)cc(OC)c1OC | inactive | 3% | 24% | 3% | 0% | 0% | 17% | 9% | 5% | 0% | 0% | 22% | 11% | 17% | 12% | 13% | 20% | 7% | 0% | 0% | inhibition of growth at 10 µM (HL-60 [22]): 30%; inhibition of growth at 10 µM [23]: 24%; inhibition of growth at 10 µM (K562 [24]): 26%; inhibition of growth at 1 µM (HCT-116 [25]): 0%; inhibition of growth at 1 µM (HT-29 [26]): 0%; inhibition of growth at 1 µM (HCT-15 [27]): 9%; inhibition of growth at 1 µM (MCF7 [28]): 0%; inhibition of growth at 1 µM [29]: 0%; inhibition of growth at 1 µM (A549 [30]): 0%
